Converted amounts (≈) assume the structure as drawn.
Assays:
2B37v2 V480L [1] = molecular target: T1, 2B37v2 V480L (Neotoma lepida, UniProt J9JD75, V480L, form not given); test: 7-BR O-debenzylation, reconstituted system; assay type: biochemical; conditions: enzyme 2B37v2 V480L
2B35v1 [2] = molecular target: T2, 2B35v1 (Neotoma lepida, UniProt J7EVA5); test: 7-BR O-debenzylation, reconstituted system; assay type: biochemical; conditions: substrate 7-BR; enzyme 2B35v1
T2 sequence (J7EVA5 22-491): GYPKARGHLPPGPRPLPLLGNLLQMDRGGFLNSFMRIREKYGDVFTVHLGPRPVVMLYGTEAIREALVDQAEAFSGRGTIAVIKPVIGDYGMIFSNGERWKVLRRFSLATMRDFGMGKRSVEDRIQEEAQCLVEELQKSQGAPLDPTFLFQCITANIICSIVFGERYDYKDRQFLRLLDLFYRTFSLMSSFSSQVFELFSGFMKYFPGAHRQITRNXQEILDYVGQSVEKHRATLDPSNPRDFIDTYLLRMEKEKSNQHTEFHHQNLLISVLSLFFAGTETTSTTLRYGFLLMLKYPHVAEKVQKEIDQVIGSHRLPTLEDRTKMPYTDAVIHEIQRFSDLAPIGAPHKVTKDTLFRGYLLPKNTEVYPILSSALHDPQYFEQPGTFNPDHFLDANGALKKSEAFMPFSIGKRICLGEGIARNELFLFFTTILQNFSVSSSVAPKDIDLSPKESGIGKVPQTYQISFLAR
Method in brief: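 Same His4-tagged enzyme and purification, and same reconstituted system (P450:rat reductase:rat b5 1:4:2). 7-BR 0–10 μM in 50 mM HEPES pH 7.4, 15 mM MgCl2. NADPH 1 mM final started the reaction, 10 min at 37 °C, then methanol quench. Resorufin read at ex 550/em 580 nm, calibrated daily with 0–2 μM resorufin. Steady-state parameters from Michaelis-Menten regression.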

2B37v2 R262K [3] = molecular target: T3, 2B37v2 R262K (Neotoma lepida, UniProt J9JD75, R262K, form not given); test: 7-BR O-debenzylation, reconstituted system; assay type: biochemical; conditions: enzyme 2B37v2 R262K
2B37v1 K262R [4] = molecular target: T4, 2B37v1 K262R (Neotoma lepida, UniProt J7EWE1, K262R, form not given); test: 7-BR O-debenzylation, reconstituted system; assay type: biochemical; conditions: enzyme 2B37v1 K262R
rat 2B1 [5] = molecular target: rat 2B1 (Rattus norvegicus, UniProt P00176, E2A/G22K/H23K/K25S/N29K/P24T/R27K); test: 7-BR O-debenzylation, reconstituted system; assay type: biochemical; conditions: enzyme 2B1
2B37v1 [6] = molecular target: T5, 2B37v1 (Neotoma lepida, UniProt J7EWE1); test: 7-BR O-debenzylation, reconstituted system; assay type: biochemical; conditions: enzyme 2B37v1
2B36v1 [7] = molecular target: T6, 2B36v1 (Neotoma lepida, UniProt J7EWE5); test: 7-BR O-debenzylation, reconstituted system; assay type: biochemical
[8] = Solubility limit in aqueous solutions; assay type: physicochemical
2B37v2 [9] = molecular target: T7, 2B37v2 (Neotoma lepida, UniProt J9JD75); test: 7-BR O-debenzylation, reconstituted system; assay type: biochemical; conditions: enzyme 2B37v2
2B37v2 V114I [10] = molecular target: T8, 2B37v2 V114I (Neotoma lepida, UniProt J9JD75, V114I, form not given); test: 7-BR O-debenzylation, reconstituted system; assay type: biochemical; conditions: enzyme 2B37v2 V114I
2B36v1 [11] = molecular target: T6, 2B36v1; test: 7-EFC O-deethylation, reconstituted system; assay type: biochemical; conditions: enzyme 2B36v1
2B37v2 V114I/V480L = 2B37v2 V114I/V480L (Neotoma lepida, UniProt J9JD75, V114I/V480L, form not given); test: 7-EFC O-deethylation, reconstituted system; assay type: biochemical; conditions: enzyme 2B37v2 V114I/V480L
2B37v1 K262R [12] = molecular target: T4, 2B37v1 K262R; test: 7-EFC O-deethylation, reconstituted system; assay type: biochemical
2B37v1 [13] = molecular target: T5, 2B37v1; test: 7-EFC O-deethylation, reconstituted system; assay type: biochemical
2B37v2 V114I [14] = molecular target: T8, 2B37v2 V114I; test: 7-EFC O-deethylation, reconstituted system; assay type: biochemical; conditions: enzyme 2B37v2 V114I
2B37v2 V480L [15] = molecular target: T1, 2B37v2 V480L; test: 7-EFC O-deethylation, reconstituted system; assay type: biochemical; conditions: enzyme 2B37v2 V480L
2B37v2 R262K [16] = molecular target: T3, 2B37v2 R262K; test: 7-EFC O-deethylation, reconstituted system; assay type: biochemical
2B35v1 [17] = molecular target: T2, 2B35v1; test: 7-EFC O-deethylation, reconstituted system; assay type: biochemical; conditions: substrate 7-EFC; enzyme 2B35v1
Method in brief: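 Enzyme with C-terminal His4 tag, expressed in TOPP3 cells and purified on Ni-NTA then CM-Sepharose. Reconstituted with rat NADPH-P450 reductase and rat cytochrome b5 (P450:reductase:b5 1:4:2). 7-EFC 0–150 μM in 50 mM HEPES pH 7.4, 15 mM MgCl2. Started with 1 mM NADPH, 10 min at 37 °C, quenched with ice-cold acetonitrile, diluted into 0.1 M Tris pH 9.0. 7-HFC read at ex 410/em 510 nm, calibrated daily with 0–2 μM HFC. Michaelis-Menten fit.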

2B37v2 [18] = molecular target: T7, 2B37v2; test: 7-EFC O-deethylation, reconstituted system; assay type: biochemical
human 2B6 = conditions: ref Talakad et al., 2009; cited from earlier work
2B37v2 [19] = molecular target: T7, 2B37v2; conditions: read-out: (+)-α-pinene spectral binding KS; enzyme 2B37v2; 25 °C
2B36v1 [20] = molecular target: T6, 2B36v1; conditions: read-out: (+)-α-pinene spectral binding KS; enzyme 2B36v1; 25 °C
2B37v1 [21] = molecular target: T5, 2B37v1; conditions: read-out: (+)-α-pinene spectral binding KS; enzyme 2B37v1; 25 °C
rat 2B1 [22] = molecular target: T9, rat 2B1 (Rattus norvegicus, UniProt P00176, E2A/G22K/H23K/K25S/N29K/P24T/R27K); assay type: binding
T9 sequence (P00176 with tags, fused parts or gaps limits assumed): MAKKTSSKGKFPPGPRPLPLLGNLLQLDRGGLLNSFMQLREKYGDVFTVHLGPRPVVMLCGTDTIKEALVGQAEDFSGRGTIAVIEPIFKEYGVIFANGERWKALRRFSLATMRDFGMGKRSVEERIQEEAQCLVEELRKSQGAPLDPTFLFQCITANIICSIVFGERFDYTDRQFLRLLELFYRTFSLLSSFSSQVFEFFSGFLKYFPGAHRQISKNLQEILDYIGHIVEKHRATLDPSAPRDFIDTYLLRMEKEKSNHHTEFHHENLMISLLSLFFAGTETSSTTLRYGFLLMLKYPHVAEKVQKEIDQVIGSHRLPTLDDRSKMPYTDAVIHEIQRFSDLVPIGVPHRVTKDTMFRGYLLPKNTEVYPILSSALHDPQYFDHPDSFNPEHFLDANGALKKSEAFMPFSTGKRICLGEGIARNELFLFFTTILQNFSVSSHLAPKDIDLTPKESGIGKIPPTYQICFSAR

2B35v1 [23] = molecular target: T2, 2B35v1; conditions: read-out: (+)-α-pinene spectral binding KS; enzyme 2B35v1; 25 °C
[24] = ref Sridhar et al., 2012; cited from earlier work
[25] = system: CCOc1ccc2c(C(F)(F)F)cc(=O)oc2c1; test: 7-EFC O-deethylation, reconstituted system; assay type: biochemical, rat; conditions: other: enzyme 2B1; 37.0 °C
[26] = read-out: 7-BR O-debenzylation KM
[27] = read-out: 7-EFC O-deethylation KM

With `O=c1ccc2nc3ccc(OCc4ccccc4)cc3oc-2c1` [7-BR, 7-benzyloxyresorufin] the “7-BR O-debenzylation kcat” value (2B37v2 V480L [1]) was 0.47 ± 0.08 min^−^1, the Km (2B37v2 V480L [1]; [26]) was 4.5 ± 0.7 µM and the O-dealkylation products (2B35v1 [2]) was “not detected”. The “7-BR O-debenzylation kcat” value (2B37v2 R262K [3]) was 0.18 ± 0.05 min^−^1, the Km (2B37v2 R262K [3]; [26]) was 9.2 ± 0.7 µM and the “7-BR O-debenzylation kcat” value (2B37v1 K262R [4]) was 0.15 ± 0.07 min^−^1. The Km (2B37v1 K262R [4]; [26]) was 8.1 ± 0.7 µM, the “7-BR O-debenzylation kcat” value (rat 2B1 [5]) was ~ 4.5 min^−^1 and the “7-BR O-debenzylation kcat” value (2B37v1 [6]) was 0.16 ± 0.04 min^−^1. For the same compound, the Km (2B37v1 [6]; [26]) was 7.2 ± 0.6 µM, the “efficiency for 7-BR O-debenzylation relative to 2B1” value (2B36v1 [7]; 2B36v1 as fraction of 2B1) was 1/40 and the “7-BR O-debenzylation kcat” value (2B36v1 [7]; enzyme 2B36v1) was 0.10 ± 0.03 min^−^1. For the same compound, the Km (2B36v1 [7]; read-out: 7-BR O-debenzylation KM, enzyme 2B36v1) was 1.7 ± 0.3 µM, the solubility [8] was roughly 10 µM (≈ 3.03 µg/mL) and the “7-BR O-debenzylation kcat” value (2B37v2 [9]) was 0.25 ± 0.06 min^−^1. The Km (2B37v2 [9]; [26]) was 9.5 ± 0.5 µM, the “7-BR O-debenzylation kcat” value (2B37v2 V114I [10]) was 0.13 ± 0.01 min^−^1 and the Km (2B37v2 V114I [10]; [26]) was 5.7 ± 1 µM.
With `CCOc1ccc2c(C(F)(F)F)cc(=O)oc2c1` [7-EFC, 7-ethoxy-4-(trifluoromethyl)coumarin] the “7-EFC O-deethylation kcat” value (2B36v1 [11]) was 3.3 ± 1.0 min^−^1, the Km (2B36v1 [11]; [27]) was 18.3 ± 7 µM and the “7-EFC O-deethylation kcat” value (2B37v2 V114I/V480L) was 20.8 ± 2.8 min^−^1. For the same compound, the Km (2B37v2 V114I/V480L; [27]) was 32.5 ± 4.4 µM, the “decrease in 7-EFC kcat” value (2B37v1 K262R [12]; 2B37v1 K262R vs 2B37v1) was ~ 45% and the “reduction of 7-EFC catalytic efficiency” value (2B37v1 K262R [12]; 2B37v1 K262R vs 2B37v1) was ~ 35%. The “7-EFC O-deethylation kcat” value (2B37v1 K262R [12]; enzyme 2B37v1 K262R) was 5.4 ± 0.2 min^−^1, the Km (2B37v1 K262R [12]; read-out: 7-EFC O-deethylation KM, enzyme 2B37v1 K262R) was 19 ± 2.3 µM and the “7-EFC KM lower than 2B1” value (2B37v1 [13]; 2B37v1 vs 2B1) was ~ 25%. The “7-EFC catalytic efficiency higher than for 2B1” value (2B37v1 [13]; 2B37v1 vs 2B1) was ~ 1.8 fold, the “7-EFC kcat higher than that for 2B1” value (2B37v1 [13]; 2B37v1 vs 2B1) was ~ 1.4 fold and the “kcat for 7-EFC-O-deethylation greater than that of 2B1” value (2B37v1 [13]; 2B37v1 vs 2B1) was ~ 50%. For the same compound, the “7-EFC O-deethylation kcat” value (2B37v1 [13]; enzyme 2B37v1) was 10.0 ± 0.3 min^−^1, the Km (2B37v1 [13]; read-out: 7-EFC O-deethylation KM, enzyme 2B37v1) was 23.5 ± 2 µM and the “7-EFC O-deethylation kcat” value (2B37v2 V114I [14]) was 6.3 ± 1.9 min^−^1. The Km (2B37v2 V114I [14]; [27]) was 120 ± 2 µM, the “7-EFC O-deethylation kcat” value (2B37v2 V480L [15]) was 22.3 ± 2.0 min^−^1 and the Km (2B37v2 V480L [15]; [27]) was 23.9 ± 3.6 µM. The “decrease in 7-EFC catalytic efficiency” value (2B37v2 R262K [16]; 2B37v2 R262K vs 2B37v2) was 85%, the “7-EFC O-deethylation kcat” value (2B37v2 R262K [16]; enzyme 2B37v2 R262K) was 2.0 ± 0.1 min^−^1 and the Km (2B37v2 R262K [16]; read-out: 7-EFC O-deethylation KM, enzyme 2B37v2 R262K) was 20.3 ± 2.8 µM. For the same compound, the O-dealkylation products (2B35v1 [17]) was “not detected”, the “kcat for 7-EFC-O-deethylation greater than that of 2B1” value (2B37v2 [18]; 2B37v2 vs 2B1) was 2 fold and the “7-EFC O-deethylation kcat” value (2B37v2 [18]; enzyme 2B37v2) was 14.5 ± 8.3 min^−^1. The Km (2B37v2 [18]; read-out: 7-EFC O-deethylation KM, enzyme 2B37v2) was 20 ± 4.2 µM.
In the case of `COC(=O)[C@H](c1ccccc1Cl)N1CCc2sccc2C1` [clopidogrel], the KS (human 2B6) is listed as “low micromolar” and the “maximal increase in HSP450 content upon binding” value (shortened to “maximal increase”) (human 2B6) is listed as 2.6%.
For `CN[C@H]1CC[C@@H](c2ccc(Cl)c(Cl)c2)c2ccccc21` [sertraline], the “maximal increase” value (human 2B6) is listed as 0.8%.
For `Clc1ccccc1CN1CCc2sccc2C1` [ticlopidine], the KS (human 2B6) is listed as “low micromolar” and the “maximal increase” value (human 2B6) is listed as 2.3%.
(+)-α-pinene gave a Kd (2B37v2 [19]) of 910 ± 70 nM, a Kd (2B36v1 [20]) of 580 ± 40 nM and a Kd (2B37v1 [21]) of 9330 ± 760 nM. The “(+)-α-pinene spectral binding %HSP450 Max Δ” value (rat 2B1 [22]; maximum change in high-spin P450 content, enzyme 2B1) was 48.7 ± 1.3%, the “difference spectra type induced” value (rat 2B1 [22]; peak ~388 nm, trough ~420 nm, represented with 2B1, seen with each enzyme) was “Type I” and the Kd (rat 2B1 [22]; read-out: (+)-α-pinene spectral binding KS, enzyme 2B1, 25 °C) was 870 ± 80 nM. For the same compound, the Kd (2B35v1 [23]) was 1270 ± 490 nM and the “log P” value [24] was 4.44.
Compound “rat 2B1 (Rattus norvegicus; E2A/G22K/H23K/K25S/N29K/P24T/R27K)” has a Km [25] of 32.4 ± 4.9 µM, a kcat [25] of 0.115 ± 0.02 s⁻¹ and a kcat/Km [25] of 3500 M⁻¹ s⁻¹.

Source: article PMC3970846 (Toxicology and applied pharmacology, 2013)
